Values after ≈ are worked out from the molar mass of the structure shown. Active and inactive are the calls of the source. No cut-off for these calls is given here. *1 amine or outer side, *2 acyl side, *3 side chain or, on linkers, in order; H or OH if unused. Where a SMILES comes first, the peptide text is derived from it. Bridges are numbered along the chain shown (N, C = ends). Roman numbers before positions name the chains, in order. [ ]: non-standard residue; d: D form. Actinocin(1to9) = Cc1c2oc3c(C)ccc(C(=O)[*:2])c3nc-2c(C(=O)[*:1])c(N)c1=O; NMeV = CN[C@H](C(=O)O)C(C)C; Sar = CNCC(=O)O

We go through seven compounds from ChEMBL document CHEMBL1147740, “Synthesis and biological activity of isoxazolidinyl polycyclic aromatic hydrocarbons: potential DNA intercalators” (J Med Chem, 2006).

One test has as its system U-937. The test can be described thus: Cytotoxicity against U937 Lymphoma cells by MTS assay. It counts as functional, cell-based, Homo sapiens. In short, it runs like this: (§1)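 MTS tetrazolium reduction assay; cells grown under optimal culture conditions for 20 h with compound at 10 to 500 µM or without it; MTS reagent then added for 1 h at 37 °C, humidified 5% CO2; absorbance read at 490 nm. Triplicate. IC50 is the concentration giving 50% reduction of absorbance.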

The subject of test [1] is MOLT-3. The test can be described thus: Cytotoxicity against MOLT3 Leukemia cells by MTS assay. It counts as functional, cell-based, Homo sapiens. In short, it runs like this: as §1
In the next test the test system is Human respirovirus 3. Nature of the test: Antiviral activity against Parainfluenza-3 virus in vero cells. It counts as functional. In short, it runs like this:
(§2)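 Virus infection of Vero cell cultures. The endpoint is the minimum inhibitory concentration (µg/mL) that reduces virus-induced cytopathogenicity by 50%.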

Another test relates to Sindbis virus. The test can be described thus: Antiviral activity against Sindbis virus in vero cells. Format: functional. In short, it runs like this: as §2
The subject of test [2] is Human alphaherpesvirus 1. The test can be described thus: Antiviral activity against herpes simplex virus 1 TK- KOS ACVr strain in HEL cells. Format: functional. In short, it runs like this:
(§3)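 Minimum inhibitory concentration (µg/mL) needed to reduce virus-induced cytopathogenicity by 50%; HSV strains in HEL cells, Punta Toro virus in Vero cells.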

In test [3] the test system is Coxsackievirus B4. The test can be described thus: Antiviral activity against Coxsackie virus B4 in HeLa cells. Particulars: Enterovirus B. Format: functional. In short, it runs like this:
(§4)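 Virus infection of HeLa cell cultures. The endpoint is the minimum inhibitory concentration (µg/mL) that reduces virus-induced cytopathogenicity by 50%.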

A further test relates to Human alphaherpesvirus 2. The test can be described thus: Antiviral activity against Herpes simplex virus 2 G strain in HEL cells. It counts as functional. Conditions: Human alphaherpesvirus 2, G. In short, it runs like this:
as §3

Test [4] concerns Human alphaherpesvirus 1. Nature of the test: Antiviral activity against Herpes simplex virus 1 KOS strain in HEL cells. It counts as functional, Human herpesvirus 1 strain KOS. Particulars: Human alphaherpesvirus 1, KOS. In short, it runs like this:
as §3

Test [5] deals with Vero. The test can be described thus: Cytotoxicity against normal vero kidney cells by MTS assay. It counts as functional, cell-based, Chlorocebus sabaeus. In short, it runs like this:
as §1

The subject of the next test is HeLa. The test can be described thus: Antiviral activity against HeLa cells. It counts as functional, Homo sapiens. In short, it runs like this:
(§5)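 Cytotoxicity scored as the concentration giving a microscopically detectable alteration of normal cell morphology in HEL, HeLa or Vero cells.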

The subject of test [6] is Vero. The test can be described thus: Antiviral activity against vero cells. Format: functional, Chlorocebus sabaeus. In short, it runs like this: as §5
Test [7] relates to Mammalian orthoreovirus 1. The test can be described thus: Antiviral activity against Reovirus 1 in vero cells. It counts as functional. In short, it runs like this:
as §2

Another test deals with THP-1. Nature of the test: Cytotoxicity against THP1 Leukemia cells by MTS assay. It counts as functional, cell-based, Homo sapiens. In short, it runs like this:
as §1

Test [8] deals with Vesicular stomatitis virus. The test can be described thus: Antiviral activity against Vesicular stomatitis virus in HEL cells. It counts as functional. In short, it runs like this:
(§6)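 Virus infection of HEL cell cultures. The endpoint is the minimum inhibitory concentration (µg/mL) that reduces virus-induced cytopathogenicity by 50%.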

In the next test the test system is HEL. Nature of the test: Antiviral activity against HEL cells. It counts as functional, Homo sapiens. In short, it runs like this: as §5
A further test deals with Vaccinia virus. Nature of the test: Antiviral activity against Vaccinia virus in HEL cells. It counts as functional. Conditions: Orthopoxvirus vaccinia. In short, it runs like this:
as §6

Test [9] has as its system Coxsackievirus B4. Nature of the test: Antiviral activity against Coxsackie virus B4 in vero cells. Format: functional. Particulars: Enterovirus B. In short, it runs like this:
as §2

The subject of test [10] is Vesicular stomatitis virus. Nature of the test: Antiviral activity against Vesicular stomatitis virus in HeLa cells. Format: functional. In short, it runs like this: as §4
Another test concerns Punta Toro virus. Nature of the test: Antiviral activity against Punta Toro virus in vero cells. It counts as functional. In short, it runs like this:
as §3

Test [11] has as its system Respiratory syncytial virus. The test can be described thus: Antiviral activity against Respiratory syncytial virus in HeLa cells. It counts as functional. Particulars: human respiratory syncytial virus. In short, it runs like this:
as §4

Test [12] has as its system MOLT-3. Nature of the test: Cytotoxicity against MOLT3 Leukemia cells after 24 hrs of treatment. It counts as functional, cell-based. Conditions: Homo sapiens, MOLT-3, 24 h. In short, it runs like this:
(§7)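 Trypan blue exclusion; cells exposed under optimal culture conditions to new compounds at 10 to 500 µM (actinomycin D 1 to 200 µM) or control medium for the stated time. CC50 is the concentration causing 50% toxicity by trypan blue.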

In test [13] the test system is MOLT-3. The test can be described thus: Potentiation of fas-mediated apoptosis in MOLT3 cells. Particulars: Homo sapiens. Format: functional, cell-based. In short, it runs like this:
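MOLT-3 cells given anti-fas antibody (CH11) at 25, 50 or 100 ng/mL, alone or immediately after compound at 25 or 50 µM. Cultured 20 h, stained with acridine orange, and apoptosis scored by fluorescence microscopy.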

The subject of test [14] is MOLT-3. The test can be described thus: Cytotoxicity against MOLT3 Leukemia cells after 48 hrs of treatment. It counts as functional, cell-based. Particulars: Homo sapiens, MOLT-3, 48 h. In short, it runs like this:
as §7

Test [15] concerns MOLT-3. The test can be described thus: Cytotoxicity against MOLT3 Leukemia cells after 72 hrs of treatment. It counts as functional, cell-based. Conditions: Homo sapiens, MOLT-3, 72 h. In short, it runs like this: as §7
Where [16] appears, read: Human alphaherpesvirus 1, TK- KOS ACVr, read-out: MIC50.
Where [17] appears, read: Homo sapiens, HeLa, read-out: MCC.
Setting [18] is: Chlorocebus sabaeus, Vero, read-out: MCC.
Where [19] appears, read: Homo sapiens, HEL, read-out: MCC.
Where [20] appears, read: Punta Toro virus, read-out: MIC50.

As to `Cc1c2oc3c(C)ccc(C(=O)N[C@@H]4C(=O)N[C@H](C(C)C)C(=O)N5CCC[C@H]5C(=O)N(C)CC(=O)N(C)[C@@H](C(C)C)C(=O)O[C@@H]4C)c3nc-2c(C(=O)N[C@@H]2C(=O)N[C@H](C(C)C)C(=O)N3CCC[C@H]3C(=O)N(C)CC(=O)N(C)[C@@H](C(C)C)C(=O)O[C@@H]2C)c(N)c1=O` [DACTINOMYCIN] (I: T[dV]P[Sar][NMeV] / II: T[dV]P[Sar][NMeV]; ester I:1-I:C, II:1-II:C; linker I:N-II:N via Actinocin(1to9)), the IC50 with U-937 (Homo sapiens, U-937) was below 1 µM; in the test with MOLT-3 [1] (Homo sapiens, MOLT-3) it was below 1 µM.

For the compound `CN1O[C@H](CO)C[C@@H]1c1cc2ccccc2c2ccccc12` (racemic), the MIC50 was above 16 µg/mL against Human respirovirus 3; above 16 µg/mL against Sindbis virus; 48 µg/mL (≈ 164 µM) with Human alphaherpesvirus 1 [2] (setting [16]); above 16 µg/mL against Coxsackievirus B4 [3]; above 80 µg/mL against Human alphaherpesvirus 2; above 80 µg/mL with Human alphaherpesvirus 1 [4]. For the same compound, the MIC50 in test [7] was above 16 µg/mL; in test [8], above 80 µg/mL; against Vaccinia virus, above 80 µg/mL; against Coxsackievirus B4 [9] it was above 16 µg/mL; in [10] it was above 16 µg/mL; with Punta Toro virus (setting [20]) it was 9.6 µg/mL (≈ 32.7 µM). This compound also came in with an MIC50 in test [11] above 16 µg/mL. The IC50 with U-937 (Homo sapiens, U-937) was found to be 153 µM; with Vero [5] (Chlorocebus sabaeus, Vero), 246 µM; with THP-1 (Homo sapiens, THP-1), 169 µM; with MOLT-3 [1] (Homo sapiens, MOLT-3), 125 µM. In addition, the MCC was determined as 80 µg/mL in the test on HeLa (setting [17]), 80 µg/mL in the test with Vero [6] (setting [18]) and 400 µg/mL in the test on HEL (setting [19]).

Regarding `NC(=O)c1ncn([C@@H]2O[C@H](CO)[C@@H](O)[C@H]2O)n1` [RIBAVIRIN], the MIC50 in the test on Human respirovirus 3 is 48 µg/mL (≈ 197 µM); in the test on Sindbis virus, above 400 µg/mL; with Human alphaherpesvirus 1 [2] (setting [16]), above 400 µg/mL; in the test with Coxsackievirus B4 [3], 9.6 µg/mL (≈ 39.3 µM); with Human alphaherpesvirus 2, above 400 µg/mL; in the test with Human alphaherpesvirus 1 [4] it was 240 µg/mL (≈ 983 µM). In addition, the MIC50 in test [7] was 16 µg/mL (≈ 65.5 µM); in test [8], 240 µg/mL (≈ 983 µM); in the test on Vaccinia virus it was 80 µg/mL (≈ 328 µM); against Coxsackievirus B4 [9], above 400 µg/mL; in test [10] it was 16 µg/mL (≈ 65.5 µM); in the test on Punta Toro virus (setting [20]), 80 µg/mL (≈ 328 µM). For the same compound, the MIC50 in test [11] turned out to be 9.6 µg/mL (≈ 39.3 µM). Further, the MCC in the test with HeLa (setting [17]), in the test with Vero [6] (setting [18]) and in the test on HEL (setting [19]) was above 400 µg/mL in each case.

Take `OC[C@@H]1C[C@H](c2cc3ccccc3c3ccccc23)N(Cc2ccccc2)O1` (racemic): the activity with MOLT-3 [12] was half-maximal at 69 µM (AC50). In the test with MOLT-3 [12], the CC50 is 73 µM. The IC50 with U-937 (Homo sapiens, U-937) stood at 54 µM; in the test on Vero [5] (Chlorocebus sabaeus, Vero), 63 µM; with THP-1 (Homo sapiens, THP-1), 50 µM; in the test on MOLT-3 [1] (Homo sapiens, MOLT-3) it was 78 µM. In the test on MOLT-3 [13], the outcome was Active.

`CN1O[C@H](CO)C[C@@H]1c1cc2ccccc2c2ccccc12` (relative stereo): the MIC50 was above 80 µg/mL against Human alphaherpesvirus 1 [2] and 9.6 µg/mL (≈ 32.7 µM) with Punta Toro virus. The IC50 in the test with U-937 (u-937) turned out to be 154 µM; with Vero [5] (vero) it was 231 µM; in the test with THP-1 (thp-1), 148 µM; in the test on MOLT-3 [1] (molt-3), 128 µM. Besides, the MCC stood at 80 µg/mL in the test on HeLa, 80 µg/mL in the test on Vero [6] and 400 µg/mL in the test on HEL.

Compound `OC[C@@H]1C[C@H](c2c3ccccc3cc3ccccc23)N(Cc2ccccc2)O1` (racemic) gave a half-inhibitory concentration (IC50) with MOLT-3 [1] (Homo sapiens, MOLT-3) above 500 µM.

As for `OC[C@@H]1C[C@H](c2ccc3ccc4cccc5ccc2c3c45)N(Cc2ccccc2)O1` (racemic), the AC50 in the test with MOLT-3 [12] is above 500 µM; in the test on MOLT-3 [14] it was 97 µM; in the test on MOLT-3 [15], 67 µM. The 50% cytotoxic concentration (CC50) with MOLT-3 [12] was above 500 µM; with MOLT-3 [14] it was 97 µM; in the test on MOLT-3 [15], 58 µM. The IC50 in the test with U-937 (Homo sapiens, U-937) came to 193 µM; in the test on Vero [5] (Chlorocebus sabaeus, Vero), 301 µM; with THP-1 (Homo sapiens, THP-1), 192 µM; in the test with MOLT-3 [1] (Homo sapiens, MOLT-3), 127 µM.
